In ChEMBL document CHEMBL4699663, “Design, synthesis, and biological activity of novel semicarbazones as potent Ryanodine receptor1 inhibitors of Alzheimer's disease” (Bioorg Med Chem, 2021):
Converted amounts (≈) assume the structure as drawn. The source made the active and inactive calls. No cut-off for these calls is given here.

Legend:
Homo sapiens [1] = species: Homo sapiens; assay: Inhibition of RYR-1 R614C mutant (unknown origin) expressed in cells assessed as inhibition of store overload-induced Ca2+ release at 3 uM after 3 mins by fura-2AM dye based microscopic analysis relative to control; format: cell-based
Homo sapiens [2] = species: Homo sapiens; assay: Inhibition of RYR-1 R614C mutant (unknown origin) expressed in cells assessed as inhibition of store overload-induced Ca2+ release at 10 uM after 3 mins by fura-2AM dye based microscopic analysis relative to control; format: cell-based
Homo sapiens [3] = species: Homo sapiens; assay: Inhibition of RYR-1 R614C mutant (unknown origin) expressed in cells assessed as inhibition of store overload-induced Ca2+ release after 3 mins by microscopic analysis; format: cell-based; settings: dose microM 0.1-10, time 3.0 min
Homo sapiens [4] = species: Homo sapiens; assay: Inhibition of RYR-1 R614C mutant (unknown origin) expressed in cells assessed as inhibition of store overload-induced Ca2+ release at 0.1 uM after 3 mins by fura-2AM dye based microscopic analysis relative to control; format: cell-based
[5] = molecular target: Acetylcholinesterase (Electrophorus electricus) (UniProt O42275); assay: Inhibition of electric eel AChE at 5 uM using acetylthiocholine iodide as substrate preincubated with enzyme for 30 mins followed by substrate addition and measured for 10 mins by Ellman's method relative to control; settings: time 40.0 min
How it was run: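 Electrophorus electricus AChE at 0.25 U/mL, with 60 µM DTNB in 0.05 M phosphate buffer pH 8, was incubated 30 min with the DMSO-dissolved inhibitor. The reaction was then started with 1.5 mM acetylthiocholine iodide and read at 412 nm for 10 min. Percent inhibition was taken from reaction rates versus control, from three experiments run in triplicate.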

[6] = Kinetic aqueous solubility of the compound in PBS at pH 7.4 by turbidimetric analysis; format: physicochemical; settings: read-out: Kinetic_solubility
How it was run: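 Turbidimetric kinetic solubility: DMSO stocks were diluted 100-fold into PBS pH 7.4, giving eight final concentrations (1.6–200 mM as printed). After 2 h incubation, absorbance was read at 540 nm. Wells above blank mean + 3 SD counted as turbid, and the highest clear concentration was taken as the solubility.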

Mus musculus [7] = assay: Improvement in learning and spatial memory in SPF grade FAD mouse assessed as swimming time on target zone at 3.2 mg/kg, ip measured 24 hrs post trial training by probe test (reference value: 23.1 +/- 1.1 %); format: functional
Mus musculus [8] = assay: Cognitive enhancing effect in SPF grade FAD mouse assessed as reduction in mean escape latency time at 3.2 mg/kg, ip measured on day 3 by Morris water maze test (reference value: 35.59 sec); format: functional; settings: time 3 day
How it was run: (§1)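 Mixed-sex FAD mice, 5 months old at dosing, given 3.2 mg/kg intraperitoneally in DMSO (1.12 mg/ml) daily for 30 days; controls got the same volume of DMSO. Morris water maze training started after dosing. Mice entered the water facing the wall from four entry points in turn, and time to find and climb the platform was recorded. Data are mean ± SD, analysed by ANOVA.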

Mus musculus [9] = assay: Cognitive enhancing effect in SPF grade FAD mouse assessed as reduction in mean escape latency time at 3.2 mg/kg, ip measured on day 2 by Morris water maze test (reference value: 36.72 sec); format: functional; settings: time 2 day; how it was run: as §1
Mus musculus [10] = assay: Cognitive enhancing effect in SPF grade FAD mouse assessed as reduction in mean escape latency time at 3.2 mg/kg, ip measured on day 4 by Morris water maze test (reference value: 31.99 sec); format: functional; settings: time 4 day; how it was run: as §1
[11] = Toxicity in SPF grade FAD mouse assessed as effect on body weight at 3.2 mg/kg, ip administered for 30 consecutive days; format: organism-based; settings: in vivo, 720 h, time 30 day
How it was run: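 Mixed-sex FAD mice, 5 months old, were given 3.2 mg/kg/day intraperitoneally in DMSO (1.12 mg/ml) for 30 consecutive days; controls received the same volume of DMSO. Body weight was measured daily during dosing and reported as mean ± SD (n = 7).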

Homo sapiens [12] = species: Homo sapiens; assay: Inhibition of RYR-1 R614C mutant (unknown origin) expressed in cells assessed as inhibition of store overload-induced Ca2+ release at 10 uM after 3 mins by fura-2AM dye based microscopic analysis; format: cell-based
Homo sapiens [13] = species: Homo sapiens; assay: Inhibition of RYR-1 R614C mutant (unknown origin) expressed in cells assessed as inhibition of store overload-induced Ca2+ release at 3 uM after 3 mins by fura-2AM dye based microscopic analysis; format: cell-based
Homo sapiens [14] = species: Homo sapiens; assay: Inhibition of RYR-1 R614C mutant (unknown origin) expressed in cells assessed as inhibition of store overload-induced Ca2+ release at 0.1 uM after 3 mins by fura-2AM dye based microscopic analysis; format: cell-based

Acetylcholinesterase (Electrophorus electricus), sequence (O42275 24-633 limits assumed): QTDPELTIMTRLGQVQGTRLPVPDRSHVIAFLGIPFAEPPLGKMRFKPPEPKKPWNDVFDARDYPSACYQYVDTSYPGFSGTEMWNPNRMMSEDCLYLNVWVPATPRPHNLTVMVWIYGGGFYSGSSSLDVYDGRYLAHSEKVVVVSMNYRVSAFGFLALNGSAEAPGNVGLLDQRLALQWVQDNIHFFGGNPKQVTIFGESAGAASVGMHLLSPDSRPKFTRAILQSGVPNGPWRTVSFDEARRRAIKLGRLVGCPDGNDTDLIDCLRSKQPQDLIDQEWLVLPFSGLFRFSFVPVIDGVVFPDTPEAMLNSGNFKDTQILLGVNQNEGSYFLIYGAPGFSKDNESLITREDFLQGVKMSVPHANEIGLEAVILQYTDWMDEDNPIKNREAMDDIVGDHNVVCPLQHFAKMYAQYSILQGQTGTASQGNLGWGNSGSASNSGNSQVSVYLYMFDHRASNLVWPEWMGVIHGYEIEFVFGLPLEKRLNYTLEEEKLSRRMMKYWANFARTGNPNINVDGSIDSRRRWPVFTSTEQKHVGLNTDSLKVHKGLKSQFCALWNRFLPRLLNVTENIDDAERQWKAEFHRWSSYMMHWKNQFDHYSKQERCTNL

| Structure (SMILES) | inhibition (Homo sapiens [1]) | inhibition (Homo sapiens [2]) | inhibition (Homo sapiens [3]) | inhibition (Homo sapiens [4]) | other results |
| --- | --- | --- | --- | --- | --- |
| Cc1ccc(NC(=O)N/N=C/c2ccc(-c3ccc([N+](=O)[O-])cc3)o2)cc1 | 10.8% | 29.5% | Dose-dependent effect |  |  |
| O=C(N/N=C/c1ccc(-c2ccc([N+](=O)[O-])cc2)o1)Nc1ccccc1 | 35.8% | 93.9% | Dose-dependent effect | 15.9% | inhibition [5]: 19.3%; solubility kinetic [6]: 60 µM (≈ 21 µg/mL) |
| O=C(N/N=C/c1ccc(-c2ccc([N+](=O)[O-])cc2)o1)Nc1ccccc1OC(F)(F)F | 20.4% | 57.1% | Dose-dependent effect |  |  |
| O=C(N/N=C/c1ccc(-c2ccc([N+](=O)[O-])cc2)o1)c1cnc[nH]1 | 77.2% | 93.7% | Dose-dependent effect | 31.5% | Activity (Mus musculus [7]): 35.7%; Time (Mus musculus [8]): 25.12 s; Time (Mus musculus [9]): 29.89 s; inhibition [5]: 24.8%; solubility kinetic [6]: 580 µM (≈ 189 µg/mL); Time (Mus musculus [10]): 16.23 s; Activity [11]: Non-Toxic |
| O=C(N/N=C/c1ccc(-c2ccc([N+](=O)[O-])cc2)o1)Nc1ccc([N+](=O)[O-])cc1 | 14.1% | 32% | Dose-dependent effect |  |  |
| O=C(NCc1cccc(F)c1)N/N=C/c1ccc(-c2ccc([N+](=O)[O-])cc2)o1 | 25.8% | 72.1% | Dose-dependent effect |  | inhibition [5]: 33.6% |
| Cc1ccccc1NC(=O)N/N=C/c1ccc(-c2ccc([N+](=O)[O-])cc2)o1 |  |  |  |  | inhibition (Homo sapiens [12]): inactive; inhibition [5]: 18.2%; inhibition (Homo sapiens [13]): inactive; inhibition (Homo sapiens [14]): inactive |
| O=C(NCc1ccc(C(F)(F)F)cc1)N/N=C/c1ccc(-c2ccc([N+](=O)[O-])cc2)o1 | 27.9% | 53.1% | Dose-dependent effect | 19.7% |  |
| O=C(N/N=C/c1ccc(-c2ccc([N+](=O)[O-])cc2)o1)Nc1ccccc1Br | 38.5% | 67.1% | Dose-dependent effect | 20.1% |  |
| O=C(NCc1ccc(F)cc1)N/N=C/c1ccc(-c2ccc([N+](=O)[O-])cc2)o1 | 35.1% | 76.1% | Dose-dependent effect | 23.6% |  |
| O=C(NCc1ccc(Cl)cc1Cl)N/N=C/c1ccc(-c2ccc([N+](=O)[O-])cc2)o1 |  | 16.2% | Dose-dependent effect |  | inhibition [5]: 8.9% |
| O=C1CN(/N=C/c2ccc(-c3ccc([N+](=O)[O-])cc3)o2)C(O)=N1 [DANTROLENE] |  |  |  |  | solubility kinetic [6]: 560 µM (≈ 176 µg/mL) |
| Cc1cccc(NC(=O)N/N=C/c2ccc(-c3ccc([N+](=O)[O-])cc3)o2)c1 | 15.2% | 34.6% | Dose-dependent effect | 10.7% |  |
| O=C(NCc1cccc(Cl)c1Cl)N/N=C/c1ccc(-c2ccc([N+](=O)[O-])cc2)o1 |  | 30.6% | Dose-dependent effect |  |  |
| O=C(N/N=C/c1ccc(-c2ccc([N+](=O)[O-])cc2)o1)Nc1ccccc1Cl | 25.1% | 50.1% | Dose-dependent effect |  |  |
| O=C(NCc1ccccc1)N/N=C/c1ccc(-c2ccc([N+](=O)[O-])cc2)o1 | 23.1% | 48.6% | Dose-dependent effect |  |  |
| Cc1ccc(CNC(=O)N/N=C/c2ccc(-c3ccc([N+](=O)[O-])cc3)o2)cc1 |  | 35.4% | Dose-dependent effect |  |  |
| O=C(N/N=C/c1ccc(-c2ccc([N+](=O)[O-])cc2)o1)n1ccnc1 | 48.4% | 68.2% | Dose-dependent effect | 26.1% |  |
| COc1ccccc1NC(=O)N/N=C/c1ccc(-c2ccc([N+](=O)[O-])cc2)o1 |  | 30.6% | Dose-dependent effect |  |  |
| O=C(NCc1ccc(Cl)cc1)N/N=C/c1ccc(-c2ccc([N+](=O)[O-])cc2)o1 | 48.6% | 70.4% | Dose-dependent effect | 27.1% |  |
| O=C(NCc1ccc(Cl)c(Cl)c1)N/N=C/c1ccc(-c2ccc([N+](=O)[O-])cc2)o1 | 25.3% | 37.2% | Dose-dependent effect |  |  |
| O=C(N/N=C/c1ccc(-c2ccc([N+](=O)[O-])cc2)o1)Nc1ccc(Br)cc1 | 31.3% | 52.9% | Dose-dependent effect | 13.2% |  |
| O=C(N/N=C/c1ccc(-c2ccc([N+](=O)[O-])cc2)o1)Nc1cccc(Br)c1 | 67.1% | 67.1% | Dose-dependent effect | 26.7% |  |
| CN(/N=C/c1ccc(-c2ccc([N+](=O)[O-])cc2)o1)C(=O)c1cncn1C | 70.5% | 82.5% | Dose-dependent effect | 24.5% | inhibition [5]: 14.3%; solubility kinetic [6]: 480 µM (≈ 170 µg/mL) |
| CN(/N=C/c1ccc(-c2ccc([N+](=O)[O-])cc2)o1)C(=O)n1ccnc1 | 53.5% | 74.9% | Dose-dependent effect | 23% |  |
| O=C(N/N=C/c1ccc(-c2ccc([N+](=O)[O-])cc2)o1)Nc1ccccc1C(F)(F)F | 30.1% | 55.5% | Dose-dependent effect | 12.6% |  |
| O=C(NCc1ccccc1F)N/N=C/c1ccc(-c2ccc([N+](=O)[O-])cc2)o1 | 26.1% | 44.6% | Dose-dependent effect |  |  |
| O=C1CN(/N=C/c2ccc(-c3ccc([N+](=O)[O-])cc3)o2)C(=O)N1 | 73.1% | 94.2% | Dose-dependent effect | 30.8% | inhibition [5]: 0.1% |
